The values that follow come from ChEMBL document CHEMBL3797076, “5-HT2 receptor affinity, docking studies and pharmacological evaluation of a series of 1,3-disubstituted thiourea derivatives” (Eur J Med Chem, 2016).

Structures are written as SMILES. pKi: −log10 of the molar value. The source made the active and inactive calls. The rule behind the calls is not given here.

In data set [1] the test system is Mus musculus. Kind of data set: Antinociceptive activity in Albino Swiss mouse assessed as inhibition of acetic acid-induced writhing response at 0.1 ED50, ip administered 60 mins prior to test measured for 10 mins. Format: functional, organism-based. Put shortly: (§1)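 Male Albino Swiss mice, i.p. dosing in 0.5% methylcellulose 60 min beforehand; 0.6% acetic acid injected i.p., writhing episodes counted for 10 min beginning 5 min after acid. Mean ± SEM; one-way ANOVA with Dunnett's test vs control.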

In data set [2] the target is 5-hydroxytryptamine receptor 2A (Rattus norvegicus, UniProt P14842). Kind of data set: Displacement of [3H]ketanserin from 5HT2A receptor in Sprague-Dawley rat brain cortex incubated for 15 mins. The procedure, abridged:
(§2)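 Rat frontal cortex homogenized in 50 mM Tris-HCl, 0.5 mM EDTA, 10 mM MgCl2, pH 7.4, washed, resuspended with 0.1% ascorbate and pargyline. Triplicates: 5-HT2A used 0.4 nM [3H]ketanserin, cinanserin for nonspecific binding; 5-HT2C used 1 nM [3H]mesulergine, mianserin nonspecific, 100 nM spiperone added. 15 min at 37 C, glass-fiber filtration.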

The target in data set [3] is T1, 5-hydroxytryptamine receptor 2C (Rattus norvegicus, UniProt P08909).
T1 sequence (P08909 whole entry): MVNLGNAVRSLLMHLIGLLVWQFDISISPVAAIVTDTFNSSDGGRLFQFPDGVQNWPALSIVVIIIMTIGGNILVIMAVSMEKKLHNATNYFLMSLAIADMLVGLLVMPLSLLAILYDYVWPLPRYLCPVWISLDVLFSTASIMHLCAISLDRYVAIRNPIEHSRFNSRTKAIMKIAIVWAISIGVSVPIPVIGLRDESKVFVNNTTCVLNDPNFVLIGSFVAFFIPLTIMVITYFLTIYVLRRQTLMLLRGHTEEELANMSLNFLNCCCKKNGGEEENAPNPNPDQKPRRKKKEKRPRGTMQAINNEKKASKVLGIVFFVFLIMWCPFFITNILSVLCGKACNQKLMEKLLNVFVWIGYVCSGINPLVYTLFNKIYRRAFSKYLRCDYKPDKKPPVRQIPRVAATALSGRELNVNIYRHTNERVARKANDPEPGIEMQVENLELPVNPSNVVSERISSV
Kind of data set: Displacement of [3H]mesulergine from 5HT2C receptor in Sprague-Dawley rat brain cortex incubated for 15 mins. Put shortly:
as §2

Data set [4] deals with Mus musculus. Briefly: Neurotoxicity in Albino Swiss mouse assessed as induction of myorelaxation at 0.0125 to 0.1 ED50, ip after 60 mins by chimney test. Format: toxicity, organism-based. The note with it: in vivo, 1 h.
Data set [5] concerns Mus musculus. Kind of data set: Neurotoxicity in Albino Swiss mouse assessed as induction of myorelaxation at 0.0125 to 0.1 ED50, ip after 60 mins by rotarod test. Format: toxicity, organism-based. The note with it: in vivo, 1 h. (In general: In the rotarod test animals must keep their balance on a rotating rod.)
For data set [6], the system named is Mus musculus. Kind of data set: Neurotoxicity in Albino Swiss mouse assessed as impairment in motor coordination at 0.0125 to 0.1 ED50, ip after 60 mins by chimney test. The note with it: in vivo, 1 h. Format: toxicity, organism-based.
Data set [7] concerns Mus musculus. Kind of data set: Neurotoxicity in Albino Swiss mouse assessed as impairment in motor coordination at 0.0125 to 0.1 ED50, ip after 60 mins by rotarod test. Format: toxicity, organism-based. The note with it: in vivo, 1 h.
Data set [8] has as its system Mus musculus. Kind of data set: Toxicity in ip dosed Albino Swiss mouse assessed as loss of righting reflex administered 60 mins before test measured up to 48 hrs. The note with it: in vivo. Format: organism-based. Put shortly:
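Acute toxicity in male Albino Swiss mice by Litchfield-Wilcoxon method: ED50 for loss of righting reflex after i.p. dosing, observed at 15, 30, 60, 180 min and 24, 48 h.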

Data set [9] has as its system Mus musculus. Kind of data set: Toxicity in Albino Swiss mouse assessed as inhibition of spontaneous locomotor activity at 0.1 ED50, ip administered 60 mins before test measured for 30 mins by photoresistor actometer analysis. Format: organism-based. The following applies: in vivo, 0.5 h. The procedure, abridged:
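Spontaneous locomotion of single male Albino Swiss mice recorded in two-beam photoresistor actometers as beam crossings for 30 min, beginning 60 min after i.p. compound (suspension in 0.5% methylcellulose).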

Data set [10] has as its system Mus musculus. Kind of data set: Inhibition of 5-HTP-induced head twitch response in Albino Swiss mouse at 0.1 ED50, ip administered 60 mins before 5-HTP injection relative to untreated control. Format: functional. Put shortly: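 Male Albino Swiss mice given compound i.p. (0.1 ED50, 0.5% methylcellulose) 60 min before the test; L-5-HTP 230 mg/kg i.p. injected immediately before. Head twitches counted; mean ± SEM, Dunnett's test vs control.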

Data set [11] deals with Mus musculus. Kind of data set: Antinociceptive activity in Albino Swiss mouse assessed as inhibition of acetic acid-induced writhing response at 0.1 ED50, ip administered 60 mins prior to test measured for 10 mins in presence of opioid receptor antagonist naloxone. Format: functional, organism-based. In general terms: Writhing tests count abdominal constrictions after an irritant is injected.

The test system of data set [12] is Mus musculus. Kind of data set: Inhibition of amphetamine-induced hyperlocomotion in Albino Swiss mouse at 0.1 ED50, ip administered 60 mins prior to test measured for 30 mins by photoresistor actometer analysis. Format: functional. The procedure, abridged:
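Single male Albino Swiss mice; compound i.p. 60 min and amphetamine 5 mg/kg s.c. 30 min before test. Photoresistor actometers (circular cage, two light beams) counted beam crossings over 30 min; mean ± SEM, Dunnett's test vs control.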

The test system of data set [13] is Mus musculus. Kind of data set: Antinociceptive activity in Albino Swiss mouse assessed as inhibition of acetic acid-induced writhing response at 0.025 to 0.05 ED50, ip administered 60 mins prior to test measured for 10 mins. Format: functional, organism-based. The procedure, abridged: as §1
The subject of data set [14] is Mus musculus. Briefly: Antinociceptive activity in Albino Swiss mouse assessed as inhibition of acetic acid-induced writhing response at 0.05 ED50, ip administered 60 mins prior to test measured for 10 mins in presence of opioid receptor antagonist naloxone. Format: functional, organism-based.
The subject of data set [15] is Mus musculus. Briefly: Anticonvulsant activity in Albino Swiss mouse assessed as protection against pentetrazol-induced tonic seizure at 0.1 ED50, ip administered 60 mins prior to test relative to untreated control. Format: functional. Put shortly: (§3)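 Male Albino Swiss mice (18-30 g); compound given i.p. as suspension in 0.5% methylcellulose 60 min before test; pentylenetetrazole 110 mg/kg s.c. Scored as number of mice with clonic seizures, tonic convulsions and deaths per animals tested; Fisher's exact test vs solvent control.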

Data set [16] deals with Mus musculus. Briefly: Anticonvulsant activity in Albino Swiss mouse assessed as protection against pentetrazol-induced clonic seizure at 0.1 ED50, ip administered 60 mins prior to test relative to untreated control. Format: functional. Put shortly: as §3
In data set [17] the test system is Mus musculus. Briefly: Protection against pentetrazol-induced mortality in Albino Swiss mouse at 0.05 ED50, ip administered 60 mins prior to test. Format: functional, organism-based. Put shortly:
as §3

In data set [18] the test system is Mus musculus. Briefly: Decrease in body temperature in Albino Swiss mouse at 0.1 ED50, ip administered 60 mins before test measured 60 to 120 mins post dose. Format: functional, organism-based. Put shortly: (§4)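 Normothermic male Albino Swiss mice; rectal temperature by thermistor thermometer. Baseline taken as mean of readings at 60 and 30 min before dosing; i.p. dose (0.1 ED50, 0.5% methylcellulose vehicle) then readings at 30, 60, 90, 120 min (to 180 min for some). Change = final minus initial; Bonferroni post hoc test.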

Data set [19] deals with Mus musculus. Briefly: Increase in body temperature in Albino Swiss mouse at 0.1 ED50, ip administered 60 mins before test measured 30 to 90 mins post dose. Format: functional, organism-based. The procedure, abridged:
as §4

For data set [20], the system named is Mus musculus. Briefly: Protection against pentetrazol-induced mortality in Albino Swiss mouse at 0.1 ED50, ip administered 60 mins prior to test relative to untreated control. Format: functional. Put shortly: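 Male Albino Swiss mice (18–30 g). Compound given i.p. as suspension in 0.5% methylcellulose (10 mL/kg), 60 min before test; controls got vehicle. Dose expressed as fraction of ED50 (loss of righting reflex within 48 h). Convulsions induced by pentylenetetrazole 110 mg/kg s.c.; dead animals counted per group (n=10; control n=16). Significance vs control by Fisher's exact test.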

In data set [21] the test system is Mus musculus. Kind of data set: Anticonvulsant activity in Albino Swiss mouse assessed as protection against pentetrazol-induced clonic seizure at 0.05 ED50, ip administered 60 mins prior to test relative to untreated control. Format: functional, organism-based. The procedure, abridged:
as §3

Data set [22] relates to Mus musculus. Briefly: Effect on body temperature in Albino Swiss mouse at 0.1 ED50, ip administered 60 mins before test measured 30 to 180 mins post dose. Format: functional, organism-based. The procedure, abridged: as §4
For data set [23], the system named is Mus musculus. Kind of data set: Inhibition of 5-HTP-induced head twitch response in ddY mouse at >=1 mg/kg, po administered 1 hr before 5-HTP injection measured after 30 mins relative to untreated control. Format: functional.

Sequence of 5-hydroxytryptamine receptor 2A (P14842 whole entry): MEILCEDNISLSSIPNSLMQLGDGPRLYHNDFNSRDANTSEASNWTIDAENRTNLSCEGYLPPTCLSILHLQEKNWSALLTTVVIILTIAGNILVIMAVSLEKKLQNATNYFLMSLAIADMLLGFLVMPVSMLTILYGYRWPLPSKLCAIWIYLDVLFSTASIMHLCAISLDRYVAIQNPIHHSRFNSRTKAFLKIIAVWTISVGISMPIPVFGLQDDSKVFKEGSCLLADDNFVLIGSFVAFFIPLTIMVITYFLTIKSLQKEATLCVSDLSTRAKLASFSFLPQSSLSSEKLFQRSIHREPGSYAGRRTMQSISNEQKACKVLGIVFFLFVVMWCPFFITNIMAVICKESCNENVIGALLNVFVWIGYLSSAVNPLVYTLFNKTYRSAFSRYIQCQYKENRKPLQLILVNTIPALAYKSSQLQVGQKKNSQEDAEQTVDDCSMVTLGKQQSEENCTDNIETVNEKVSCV

As a reminder, the pKi is the Ki on a negative log10 scale, so that one unit is a factor of ten. The ED50 is the dose that gives a 50% effect, or the effect in half of the subjects. As for `FC(F)(F)c1cccc(NC(=S)Nc2ccccc2Cl)c1`, the inhibition result with Mus musculus [1] and in the data set with Mus musculus [11] was “Active” throughout. Also, the pKi in [2] and in data set [3] was less than 5.00 in each case. Further, the Activity result is reported as “Non-toxic” with Mus musculus [4]; “Non-toxic” in the data set on Mus musculus [5]; “Non-toxic” with Mus musculus [6]; “Non-toxic” in the data set on Mus musculus [7]; “Toxic” with Mus musculus [9]. In addition, the ED50 in the data set with Mus musculus [8] came out at 2000 mg/kg. In addition, the “inhibition (INH)” value with Mus musculus [10] is given as 72.4%.

Consider `O=[N+]([O-])c1cc(NC(=S)Nc2ccccc2Cl)ccc1Cl`, for which the pKi in [2] and in data set [3] was less than 5.00 each time. Moreover, the Activity result in the data set with Mus musculus [9] is “Non-toxic”.

For the compound `O=[N+]([O-])c1cc(NC(=S)NCc2ccccc2)ccc1Cl`, the inhibition result in the data set with Mus musculus [1], with Mus musculus [13] and in the data set with Mus musculus [14] was “Active” in each case. Also, the pKi in data set [2] and in [3] was less than 5.00 in each case. In addition, in the data set with Mus musculus [12], the inhibition entry is “inactive”. The Activity result with Mus musculus [4] is “Non-toxic”; with Mus musculus [5], “Non-toxic”; in the data set on Mus musculus [6] it was “Non-toxic”; in the data set with Mus musculus [7] it was “Non-toxic”; with Mus musculus [9], “Non-toxic”; in the data set on Mus musculus [15], 43.75%. Moreover, the Activity in the data set with Mus musculus [16] is 43.75%. Further, in the data set with Mus musculus [8], the ED50 worked out at 909 mg/kg. Further, the “inhibition (INH)” value in the data set with Mus musculus [10] was 70.5%. Besides, the result in the data set on Mus musculus [17] and with Mus musculus [18] was Active.

For `COc1ccc(NC(=S)Nc2cccc(C(F)(F)F)c2)cc1`, the pKi in [2] and in data set [3] was less than 5.00 each time. Moreover, the inhibition entry in the data set on Mus musculus [12] is “Active”. The Activity entry in the data set with Mus musculus [4], with Mus musculus [5], in the data set with Mus musculus [6], in the data set on Mus musculus [7] and in the data set with Mus musculus [9] was “Non-toxic” throughout. For the same compound, the ED50 with Mus musculus [8] was 771.4 mg/kg. Besides, the inhibition entry with Mus musculus [10] was “inactive”. In addition, the outcome with Mus musculus [16] was inactive. Further, the result with Mus musculus [19] was Active.

As for `FC(F)(F)c1cccc(NC(=S)NCCc2ccccc2)c1`, the inhibition result in the data set on Mus musculus [1], with Mus musculus [13] and with Mus musculus [14] was “Active” throughout. Moreover, the pKi in data set [2] and in [3] was less than 5.00 each time. The “inhibition (INH)” value in the data set with Mus musculus [12] is recorded as 42.48%. Further, the Activity result with Mus musculus [4] is reported as “Non-toxic”; with Mus musculus [5] it was “Non-toxic”; in the data set on Mus musculus [6], “Non-toxic”; in the data set on Mus musculus [7], “Non-toxic”; in the data set on Mus musculus [9], “Non-toxic”; with Mus musculus [15] it was 46.66%. In the data set with Mus musculus [20], this compound yielded an Activity of 48.33%. Besides, the ED50 with Mus musculus [8] turned out to be 709.6 mg/kg. Further, the inhibition entry in the data set on Mus musculus [10] was “inactive”. Also, the outcome in the data set with Mus musculus [21] and in the data set with Mus musculus [22] was inactive.

`Cc1nc2sccn2c(=O)c1CCN1CCC(=C(c2ccc(F)cc2)c2ccc(F)cc2)CC1` [RITANSERIN]: the “inhibition (INH)” value in the data set on Mus musculus [23] is given as greater than 80%.

With `O=C(NC(=S)Nc1ccc(Cl)c([N+](=O)[O-])c1)c1ccccc1`, the pKi in [2] and in [3] was less than 5.00 in each case. Moreover, the Activity result in the data set on Mus musculus [9] is “Non-toxic”.

Regarding `O=[N+]([O-])c1cc(NC(=S)Nc2ccccc2)ccc1Cl`, the pKi in data set [2] and in [3] was less than 5.00 in each case.
